Data published in ChEMBL document CHEMBL3797096, “Synthesis and in vitro evaluation of (R), (S) and (R/S)-2-hexyne-1,4-diol, a natural product produced by fungus Clitocybe catinus, and related analogs as potential anticancer agents” (Bioorg Med Chem Lett, 2016).
The source made the active and inactive calls. No cut-off for these calls is given here.

How the values were obtained:
J774.A1 = assay: Cytotoxicity against mouse J774.A1 cells at 100 ug/ml after 72 hrs by MTT assay; format: cell-based; settings: j774.a1, 72 h
Outline: (§1)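 Single-concentration screen of mouse cells at 100 µg/mL final concentration. Viability read by colorimetric MTT assay after 72 h of incubation; percent growth inhibition given as means (standard deviations); doxorubicin as positive control.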

K562 [1] = assay: Cytotoxicity against human K562 cells assessed as cell death at 100 ug/ml after 72 hrs by MTT assay; format: functional
Outline: (§2)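 Single-concentration colorimetric MTT screen of test compounds at a fixed final concentration. Incubation was 72 h, and the read-out was growth inhibition of the tumour cell lines. Values are given as means with standard deviations. Doxorubicin served as the positive control.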

NCI-H292 [2] = assay: Cytotoxicity against human NCI-H292 cells assessed as cell death at 100 ug/ml after 72 hrs by MTT assay; format: functional; outline: as §2
[3] = Cytotoxicity against human Hep2 cells assessed as cell death at 100 ug/ml after 72 hrs by MTT assay; format: functional, HEp-2; outline: as §2
[4] = Cytotoxicity against human HL60 cells assessed as cell death at 100 ug/ml after 72 hrs by MTT assay; format: functional, HL-60; outline: as §2
MCF7 [5] = assay: Cytotoxicity against human MCF7 cells assessed as cell death at 100 ug/ml after 72 hrs by MTT assay; format: functional; outline: as §2
RAW264.7 = assay: Cytotoxicity against mouse RAW264.7 cells at 100 ug/ml after 72 hrs by MTT assay; format: cell-based; settings: raw264.7, 72 h; outline: as §1
NCI-H292 [6] = assay: Cytotoxicity against human NCI-H292 cells after 72 hrs by MTT assay; format: functional, cell-based
Outline: (§3)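 Colorimetric MTT assay on human tumour cells after 72 h of incubation; values expressed as means (standard deviations), with doxorubicin as positive control.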

HL-60 = assay: Cytotoxicity against human HL60 cells after 72 hrs by MTT assay; format: functional, cell-based; outline: as §3
MCF7 [7] = assay: Cytotoxicity against human MCF7 cells after 72 hrs by MTT assay; format: functional, cell-based; outline: as §3
HEp-2 = assay: Cytotoxicity against human Hep2 cells after 72 hrs by MTT assay; format: functional, cell-based; outline: as §3
K562 [8] = assay: Cytotoxicity against human K562 cells after 72 hrs by MTT assay; format: functional, cell-based; outline: as §3

CCC(C)(O)C#CCO (stereo unspecified)
Activity (J774.A1): 61.2% | Activity (K562 [1]): 16% | Activity (NCI-H292 [2]): 5% | Activity [3]: 0% | Activity [4]: 13.3% | Activity (MCF7 [5]): 27.2% | Activity (RAW264.7): 0%

OCC#CC(O)c1ccccc1 (stereo unspecified)
Activity (J774.A1): 17.1% | Activity (K562 [1]): 3.8% | Activity (NCI-H292 [2]): 86.9% | Activity [3]: 28.1% | Activity [4]: 29.5% | Activity (MCF7 [5]): 68.1% | Activity (RAW264.7): 16%

CC(O)C#CCCO (stereo unspecified)
Activity (J774.A1): 16.5% | Activity (K562 [1]): 25.1% | Activity (NCI-H292 [2]): 0.3% | Activity [3]: 2.2% | Activity [4]: 0% | Activity (MCF7 [5]): 17.8% | Activity (RAW264.7): 9.4%

CC(O)C#CCO (stereo unspecified)
Activity (J774.A1): 100% | TGI (NCI-H292 [6]): Active | Activity (K562 [1]): 100% | Activity (NCI-H292 [2]): 100% | Activity [3]: 100% | TGI (HL-60): Active | TGI (MCF7 [7]): Active | Activity [4]: 100% | Activity (MCF7 [5]): 100% | TGI (HEp-2): Active | TGI (K562 [8]): Active | Activity (RAW264.7): 100%

CC[C@H](O)C#CCO
Activity (J774.A1): 1.7% | Activity (K562 [1]): 27% | Activity (NCI-H292 [2]): 85% | Activity [3]: 31.3% | Activity [4]: 1.4% | Activity (MCF7 [5]): 51.6% | Activity (RAW264.7): 19.5%

CC(O)CC#CCCO (stereo unspecified)
Activity (J774.A1): 15.7% | Activity (K562 [1]): 0% | Activity (NCI-H292 [2]): 71.5% | Activity [3]: 84.1% | Activity [4]: 9.6% | Activity (MCF7 [5]): 69.5% | Activity (RAW264.7): 19.3%

CCC(O)C#CCCO (stereo unspecified)
Activity (J774.A1): 42.6% | Activity (K562 [1]): 0% | Activity (NCI-H292 [2]): 15.5% | Activity [3]: 12.9% | Activity [4]: 5.1% | Activity (MCF7 [5]): 34.3% | Activity (RAW264.7): 6.1%

CC(C)C(O)C#CCO (stereo unspecified)
Activity (J774.A1): 2% | Activity (K562 [1]): 20.9% | Activity (NCI-H292 [2]): 69.8% | Activity [3]: 42.7% | Activity [4]: 0% | Activity (MCF7 [5]): 28.7% | Activity (RAW264.7): 17.8%

COc1cccc2c1C(=O)c1c(O)c3c(c(O)c1C2=O)C[C@@](O)(C(=O)CO)C[C@@H]3O[C@H]1C[C@H](N)[C@H](O)[C@H](C)O1 [DOXORUBICIN]
Activity (J774.A1): 96% | Activity (K562 [1]): 91.7% | Activity (NCI-H292 [2]): 94.1% | Activity [3]: 79.4% | Activity [4]: 92.9% | Activity (MCF7 [5]): 74.8% | Activity (RAW264.7): 96.5%

CCCC(O)C#CCO (stereo unspecified)
Activity (J774.A1): 100% | TGI (NCI-H292 [6]): Active | Activity (K562 [1]): 100% | Activity (NCI-H292 [2]): 100% | Activity [3]: 100% | TGI (HL-60): Active | TGI (MCF7 [7]): Active | Activity [4]: 100% | Activity (MCF7 [5]): 100% | TGI (HEp-2): Active | TGI (K562 [8]): Active | Activity (RAW264.7): 100%

CC(O)C#CC(O)(c1ccccc1)c1ccccc1 (stereo unspecified)
Activity (J774.A1): 93.1% | Activity (K562 [1]): 80% | Activity (NCI-H292 [2]): 91% | Activity [3]: 84% | Activity [4]: 96.1% | Activity (MCF7 [5]): 27.3% | Activity (RAW264.7): 95%

CC(O)C#CC1(O)CCCCC1 (stereo unspecified)
Activity (J774.A1): 57.5% | Activity (K562 [1]): 16.7% | Activity (NCI-H292 [2]): 6.6% | Activity [3]: 9.3% | Activity [4]: 8.9% | Activity (MCF7 [5]): 40.8% | Activity (RAW264.7): 4.2%

CC[C@@H](O)C#CCO
Activity (J774.A1): 0.2% | Activity (K562 [1]): 40.9% | Activity (NCI-H292 [2]): 55.7% | Activity [3]: 38.8% | Activity [4]: 12.1% | Activity (MCF7 [5]): 52.5% | Activity (RAW264.7): 9.6%

CC(C)C(O)C#CC(C)(C)O (stereo unspecified)
Activity (J774.A1): 55.3% | Activity (K562 [1]): 9.7% | Activity (NCI-H292 [2]): 21.5% | Activity [3]: 0% | Activity [4]: 7.3% | Activity (MCF7 [5]): 40.7% | Activity (RAW264.7): 0%

CCCCCC(O)C#CCO (stereo unspecified)
Activity (J774.A1): 100% | TGI (NCI-H292 [6]): Active | Activity (K562 [1]): 100% | Activity (NCI-H292 [2]): 100% | Activity [3]: 100% | TGI (HL-60): Active | TGI (MCF7 [7]): Active | Activity [4]: 100% | Activity (MCF7 [5]): 100% | TGI (HEp-2): Active | TGI (K562 [8]): Active | Activity (RAW264.7): 100%

CC(O)CC#CCO (stereo unspecified)
Activity (J774.A1): 60.8% | Activity (K562 [1]): 0% | Activity (NCI-H292 [2]): 20.2% | Activity [3]: 14.8% | Activity [4]: 11% | Activity (MCF7 [5]): 0% | Activity (RAW264.7): 8.5%

CC(C)C(O)C#CCCO (stereo unspecified)
Activity (J774.A1): 30.4% | Activity (K562 [1]): 0% | Activity (NCI-H292 [2]): 49.9% | Activity [3]: 85.7% | Activity [4]: 0% | Activity (MCF7 [5]): 54.1% | Activity (RAW264.7): 17.8%

CCC(O)C#CCO (stereo unspecified)
Activity (J774.A1): 100% | TGI (NCI-H292 [6]): Active | Activity (K562 [1]): 100% | Activity (NCI-H292 [2]): 100% | Activity [3]: 100% | TGI (HL-60): Active | TGI (MCF7 [7]): Active | Activity [4]: 100% | Activity (MCF7 [5]): 100% | TGI (HEp-2): Active | TGI (K562 [8]): Active | Activity (RAW264.7): 100%
